Screening results from PubChem.
HSP90 refold inh: HSP90 refolding inhibition in rabbit reticulocyte lysate; luciferase refolding luminescence, 3 h; inhibition, % at 5.6 µM; 290,000 compounds, 0.91% hits;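 active = inhibition above the screen-wide mean plus 3 SD, computed separately per campaign, cut at about 16% in these data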;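 note: 0% = DMSO wells and 100% = 60 µM geldanamycin wells; inhibitors lower the luminescence because luciferase stays unfolded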
SENP6 inh: SENP6 protease inhibition | 330,000 compounds, 1.8% hits | inhibition, % at 10 µM | Recombinant SENP6 catalytic domain, aminoluciferin luminescence | AID 2599;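 active = inhibition above about 50% at the single tested dose, limit read from the data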;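 note: plate controls were DMSO wells with enzyme for no effect and DMSO wells lacking enzyme for full effect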
SENP8 block-1: SENP8 protease inhibition. AID 2540. purified SENP8, Z-RLRGG-aminoluciferin cleavage, luminescence. Q96LD8. inhibition, % at 10 µM. 330,000 compounds, 1.2% hits; in the data active = inhibition above about 50%
SENP8 block-2: inhibitors of human SENP8 protease. recombinant SENP8, Nedd8 substrate fluorescence. inhibition, % at 20 µM. 360,000 compounds, 0.64% hits. AID 602440; in the data active = inhibition mostly above about 40%, no sharp cut-off; inactive = mostly below about 27%
SENP7 inh: inhibitors of human SENP7 protease; Q9BQF6; 330,000 compounds, 1.5% hits; AID 434973; recombinant SENP7, Z-RLRGG-aminoluciferin luminescence, 40 min; inhibition, % at 5 µM;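 active = inhibition above about 50% at the single test dose, limit read from the data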;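 note: plate controls were DMSO with enzyme for no effect and no enzyme buffer wells for full effect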
Target sequence (Q9BQF6 706-1050 limits assumed): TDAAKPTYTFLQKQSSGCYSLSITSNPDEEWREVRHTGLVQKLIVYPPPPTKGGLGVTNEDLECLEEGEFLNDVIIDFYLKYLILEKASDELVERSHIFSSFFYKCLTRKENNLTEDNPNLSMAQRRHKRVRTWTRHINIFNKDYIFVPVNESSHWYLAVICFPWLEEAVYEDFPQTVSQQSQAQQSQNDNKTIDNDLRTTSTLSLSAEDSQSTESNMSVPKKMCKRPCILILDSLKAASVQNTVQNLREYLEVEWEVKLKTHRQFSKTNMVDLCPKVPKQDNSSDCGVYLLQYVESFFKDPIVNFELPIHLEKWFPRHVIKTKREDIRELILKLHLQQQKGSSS
SENP1 FRET inh: blocks the human SENP1 SUMO protease catalytic domain; Q9P0U3; recombinant SENP1 catalytic domain, CyPet-SUMO1-YPet FRET cleavage; inhibition, % at 10 µM; 360,000 compounds, 0.21% hits; AID 624204;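 active = inhibition at least 30% at 10 µM, raw YFP signal under a set limit, fluorescence ratio 0.5 to 1.5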;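 note: 0% = enzyme with DMSO and 100% = no enzyme wells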
Target sequence (Q9P0U3 419-644 limits assumed): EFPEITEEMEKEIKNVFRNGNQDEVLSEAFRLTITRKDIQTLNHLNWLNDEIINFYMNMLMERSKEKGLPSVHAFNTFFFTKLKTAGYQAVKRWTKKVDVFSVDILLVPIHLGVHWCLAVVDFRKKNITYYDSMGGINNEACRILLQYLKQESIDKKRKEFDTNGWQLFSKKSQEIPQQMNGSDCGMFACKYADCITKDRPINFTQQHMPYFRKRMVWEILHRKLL
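Compound: 10 µM single point, 0.5% DMSO; Test system: hSENP1 catalytic domain, recombinant; Timing: 50 min reaction at room temperature; Technique: FRET, CFP and YFP emission; Control set: no-enzyme wells low, DMSO-plus-enzyme wells high control.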
The depositor's hits bear a star; x = not tested or not shown. Hits are enriched below; roughly 2.9% of the tested compounds scored in any of these assays.

SMILES	HSP90 refold inh	SENP6 inh	SENP8 block-1	SENP8 block-2	SENP7 inh	SENP1 FRET inh
COc1ccc(/C=C2/C(=O)N(c3nc4ccccc4s3)N=C2CSc2ccc(Cl)cc2)cc1	2	1	2	40*	4	-3
CC(=O)N1CC2(c3ccccc3)CN(C(C)=O)CC(c3ccccc3)(C1)C2=O	-1	70*	1	16	0	1
O=C(c1ccc(CS(=O)c2ccc(F)cc2)o1)N1CCN(C2CCCCC2)CC1 (stereo not given)	11	-5	6	11	6	0
N/C(=N\OC(=O)c1cc(Cl)ccc1Cl)c1ccccn1	15	51*	65*	11	76*	1
Oc1ccc2ccccc2c1C=NCc1ccccc1	10	60*	14	6	14	-20
Cc1cc(C)nc(S/C=C/C(=O)c2ccccc2F)n1	11	-9	-3	22	-7	-5
O=Nc1c2cc(-c3ccccc3)[nH]nc-2c2ccccc12	11	x	x	14	x	-1
COC(=O)CC1OCC=C2CN3CCC45C6=CC(=O)C(=O)C([N+](=O)[O-])=C6NC4C1C2CC35 (stereo not given)	x	x	x	110*	x	2
Cc1c(CC(=O)O)c(=O)oc2cc(OCc3ccc(Br)cc3)ccc12	17*	17	4	-285	3	1
O=C1c2ccccc2C(c2nnnn2-c2ccc3ccccc3c2)N1C1CC1 (stereo not given)	x	x	x	2	x	-1
O=C(Oc1ccc(Br)cc1)c1n[nH]c(=O)c2ccccc12	3	8	4	-9	4	3
COc1ccccc1C(=O)COC(=O)c1ccccc1O	-6	15	-10	0	12	1
O=C(Cc1ccccc1)NC1(O)C(=O)c2ccccc2C1=O	-4	42	30	50*	13	2
N/C(=N\OC(=O)c1ccc(Cl)cc1Cl)c1cccnc1	7	42	61*	6	72*	1
Cc1nc2c(nc1C)C(=O)c1ccccc1C2=O	x	x	x	65*	x	-1
CSCCC(=O)Nc1nc(-c2ccccn2)cs1	1	x	x	9	x	-1
CN1CCS/C1=C\C=C1/SC(=S)N(CC(=O)O)C1=O	0	x	x	23	x	68*
N=C(N)c1ccc(/C=C/c2ccc(C(=N)N)cc2O)cc1	4	0	-4	-440	3	55*
CCCCN(C)c1c(C)nc2ccc(C(=O)N(C)CCN(C)C)cn12	x	x	x	-2	x	-7
CCN(CC)c1ccc(/C=C(\C#N)C(=O)c2ccc(Br)cc2)cc1	2	x	x	50*	x	-27
COC(=O)C1=C(C(=O)OC)SC(=C2C(=S)C(C)(C)N(C(=O)CC(C)C)c3ccccc32)S1	4	-8	5	59*	17	2
COc1ccc(N=Nc2n(C)c3ccccc3[n+]2C)cc1	79*	x	x	x	x	x
COc1ccc(/C=C2\SC(=S)N(CC(=O)N3CCN(C)CC3)C2=O)cc1	5	-33	-13	31	-6	-34
COc1ccc(-c2nc3ccccc3n2Cc2ccccc2)cc1	1	-6	5	1	1	1
O=C(Nc1nc(-c2cccc3ccccc23)cs1)c1cnccn1	-4	11	-11	2	-2	3
SMILES	HSP90 refold inh	SENP6 inh	SENP8 block-1	SENP8 block-2	SENP7 inh	SENP1 FRET inh
Cc1ccc2oc(=O)c(/C=C(\O)C(C)(C)C)nc2c1	1	2	0	-8	5	2
O=[N+]([O-])c1c(N2CCN(CCO)CC2)nc2ccccn12	-1	-15	-11	18	-9	0
Oc1ccc(NCc2ccccc2OCc2ccccc2)cc1	1	50	-4	62*	12	1
O=C(NCC12CC3CC(CC(C3)C1)C2)c1cc2n(n1)C(C(F)(F)F)CC(c1ccco1)N2 (stereo not given)	30*	19	10	5	7	-3
Cc1ccc(-n2sc3ccccc3c2=O)cc1	-2	94*	86*	14	77*	0
O=C(O)CCSc1nnc(-c2ccc3c(c2)OCO3)o1	16*	2	2	-1	-9	2
COc1ccc(-n2ncc3c(N4CCC(C)CC4)ncnc32)cc1	29*	37	25	-290	29	-38
COc1ncccc1-c1ccc2nncn2c1	x	x	x	-15	x	2
Cc1ccccc1C(=O)c1cccn1CC(=O)NCCCN1CCc2ccccc2C1	0	-6	-2	10	-5	-2
CN1/C(=C/C(=O)c2nc(S(C)(=O)=O)ncc2Cl)C(C)(C)c2ccccc21	1	-10	5	25	7	42*
NC(=S)NN=Cc1nccc2c(N)cccc12	x	x	x	62*	x	11
Cc1ccccc1NC(=O)COC(=O)c1c[nH]c(=O)[nH]c1=O	2	-4	-1	12	-1	2
Cc1cccc(-n2ncc3c(N(CCO)CCO)ncnc32)c1	-4	-5	-8	3	7	-2
COc1ccc(-c2nnc(SCC(=O)N3CCCC3=O)n2N)cc1OC	x	-11	1	12	14	1
COC(=O)c1cnc(SCc2ccc(Cl)cc2)n1C	-2	0	-12	5	-9	-3
CCc1ccc(C(=O)COC(=O)c2ccccc2OC)cc1	4	89*	82*	6	91*	1
O=C(COC(=O)c1ccc2c(c1[N+](=O)[O-])C(=O)c1ccccc1C2=O)NC1CC1	2	38	17	34*	1	2
O=C1C(NS(=O)(=O)c2cccs2)=C(N2CCN(c3cccc(Cl)c3)CC2)C(=O)c2ccccc21	1	23	13	70*	26	14
O=C(O)c1cc([N+](=O)[O-])ccc1NCc1ccccc1	-1	14	5	27	3	-2
CC(=O)c1sc(N/N=C\c2c(O)ccc3ccccc23)nc1C	x	7	5	-122	-16	-43
Oc1cc(O)cc(-c2cc3ccc(O)cc3o2)c1	x	48	53*	-255	25	-1
Cc1ccc(C(=O)OCC(=O)Nc2ccccc2)cc1NC(=O)c1ccco1	0	-9	-3	6	-3	2
Cc1[nH]n(-c2ccccc2)c(=O)c1C(C[N+](=O)[O-])c1ccc(Cl)cc1 (stereo not given)	-3	23	-3	45*	22	1
O=C1Nc2cc(C(=O)N3CCN(c4ccccc4F)CC3)ccc2NC1CSCc1ccccc1F (stereo not given)	5	3	13	x	2	x
O=C(Nc1cccnc1)c1cc(-c2cccc(Cl)c2)on1	4	-1	5	5	15	2
COc1cc(/C=C(\CC(=O)O)c2nc3ccccc3s2)cc(OC)c1O	-2	2	0	-463	11	57*
O=C(NCc1cccnc1)c1ccc(Cl)c(S(=O)(=O)Nc2ccccc2C(=O)NCc2cccnc2)c1	1	-18	-6	-14	-8	-2
C/C(=N\Nc1cccc2cccnc12)c1ccc[nH]1	8	30	75*	36	57*	-9
CN1/C(=C\C(=O)c2cccnc2)C(C)(C)c2ccccc21	-3	-17	-13	-183	-3	-26
